Laboratory results published in ChEMBL document CHEMBL4477211, “Synthesis and Investigation of Tetrahydro-β-carboline Derivatives as Inhibitors of the Breast Cancer Resistance Protein (ABCG2)” (J Med Chem, 2016).

Experiments:
ABCB1 = ABCB1 (Homo sapiens, UniProt P08183); assay: Inhibition of ABCB1 in human A2780/ADR cells assessed as reduction in calcein AM efflux at 10 uM pre-incubated for 30 mins before calcein AM addition and measured for 60 mins by microplate reader analysis relative to control; format: cell-based; conditions: probe calcein AM
Chain of ABCB1 (P08183 whole entry): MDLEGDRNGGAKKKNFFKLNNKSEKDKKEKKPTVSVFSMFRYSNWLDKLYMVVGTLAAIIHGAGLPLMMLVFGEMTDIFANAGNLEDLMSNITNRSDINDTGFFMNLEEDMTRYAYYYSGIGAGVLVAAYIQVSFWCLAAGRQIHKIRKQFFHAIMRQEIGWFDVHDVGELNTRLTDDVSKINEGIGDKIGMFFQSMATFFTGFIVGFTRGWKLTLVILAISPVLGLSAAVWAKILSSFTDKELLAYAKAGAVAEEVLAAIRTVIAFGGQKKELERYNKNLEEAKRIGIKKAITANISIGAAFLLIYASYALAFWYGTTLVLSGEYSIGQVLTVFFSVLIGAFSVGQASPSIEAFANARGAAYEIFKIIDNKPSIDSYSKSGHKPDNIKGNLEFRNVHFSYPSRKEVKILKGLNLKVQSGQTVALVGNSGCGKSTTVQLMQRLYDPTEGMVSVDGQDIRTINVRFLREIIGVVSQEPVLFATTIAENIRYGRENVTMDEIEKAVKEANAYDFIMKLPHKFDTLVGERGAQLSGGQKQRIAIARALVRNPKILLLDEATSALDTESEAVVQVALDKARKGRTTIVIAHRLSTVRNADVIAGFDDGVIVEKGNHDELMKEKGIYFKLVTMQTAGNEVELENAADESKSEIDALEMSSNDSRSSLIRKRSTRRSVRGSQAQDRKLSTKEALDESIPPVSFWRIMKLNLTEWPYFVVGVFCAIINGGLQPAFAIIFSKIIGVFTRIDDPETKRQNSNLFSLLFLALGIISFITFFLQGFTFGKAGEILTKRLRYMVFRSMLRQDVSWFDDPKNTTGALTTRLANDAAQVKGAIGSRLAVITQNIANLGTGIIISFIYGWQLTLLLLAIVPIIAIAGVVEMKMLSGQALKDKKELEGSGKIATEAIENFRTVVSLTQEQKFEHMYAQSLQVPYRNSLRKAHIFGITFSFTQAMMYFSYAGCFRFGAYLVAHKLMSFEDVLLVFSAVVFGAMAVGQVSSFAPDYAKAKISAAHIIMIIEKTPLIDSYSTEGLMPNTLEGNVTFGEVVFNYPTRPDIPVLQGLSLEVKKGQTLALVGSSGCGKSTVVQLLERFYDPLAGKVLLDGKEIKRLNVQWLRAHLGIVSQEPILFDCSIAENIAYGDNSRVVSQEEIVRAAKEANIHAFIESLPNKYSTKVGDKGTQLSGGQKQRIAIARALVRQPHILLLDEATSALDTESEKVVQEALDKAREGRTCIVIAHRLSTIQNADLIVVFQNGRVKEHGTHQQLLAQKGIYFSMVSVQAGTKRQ
Procedure, shortened: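 Compound at 10 µM pre-incubated 30 min at 37 °C. Calcein AM added from 3.125 µM solution. Fluorescence (ex 485/em 520 nm) read every 60 s for 60 min.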

[1] = molecular target: T1, Broad substrate specificity ATP-binding cassette transporter ABCG2 (Homo sapiens, UniProt Q9UNQ0); assay: Inhibition of human ABCG2 expressed in MDCK2 cells assessed as reduction in Hoechst 33342 efflux pre-incubated for 30 mins before Hoechst 33342 addition and measured for 120 mins by microplate reader analysis; format: cell-based
T1 sequence (Q9UNQ0 whole entry): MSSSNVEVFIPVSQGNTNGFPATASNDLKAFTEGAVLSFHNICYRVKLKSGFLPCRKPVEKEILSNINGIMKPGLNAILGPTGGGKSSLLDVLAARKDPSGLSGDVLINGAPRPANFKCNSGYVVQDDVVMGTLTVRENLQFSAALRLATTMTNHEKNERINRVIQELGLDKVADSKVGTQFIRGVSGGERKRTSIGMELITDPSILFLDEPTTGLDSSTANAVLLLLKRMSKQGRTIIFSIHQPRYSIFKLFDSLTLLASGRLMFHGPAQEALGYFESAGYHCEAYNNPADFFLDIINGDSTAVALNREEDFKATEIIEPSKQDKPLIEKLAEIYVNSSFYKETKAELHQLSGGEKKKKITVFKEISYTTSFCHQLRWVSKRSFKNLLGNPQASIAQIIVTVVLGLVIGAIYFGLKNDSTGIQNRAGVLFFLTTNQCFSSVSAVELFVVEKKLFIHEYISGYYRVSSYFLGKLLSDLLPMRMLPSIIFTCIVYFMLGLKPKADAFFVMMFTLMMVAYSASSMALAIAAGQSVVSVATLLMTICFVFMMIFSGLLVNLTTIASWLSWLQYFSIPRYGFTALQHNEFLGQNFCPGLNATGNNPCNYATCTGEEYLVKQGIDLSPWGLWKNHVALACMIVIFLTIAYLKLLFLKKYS
Procedure, shortened: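 Compound dilutions up to 10 µM (from 10 mM DMSO stocks) pre-incubated 30 min at 37 °C. Hoechst 33342 then added from 6 µM solution. Fluorescence (ex 355/em 460 nm) read each 60 s over 120 min.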

[2] = molecular target: ATP-dependent translocase ABCB1 (Homo sapiens, UniProt P08183); assay: Inhibition of ABCB1 in human A2780/ADR cells assessed as reduction in calcein AM efflux pre-incubated for 30 mins before calcein AM addition and measured for 60 mins by microplate reader analysis relative to control; format: cell-based
Chain of ATP-dependent translocase ABCB1 (P08183 whole entry): as the sequence (P08183 whole entry) above

[3] = Solubility in pH 7.4 Krebs-HEPES buffer at 10 uM after 2 hrs by UV-visible spectrophotometric analysis; format: physicochemical; conditions: pH 7.4, 2 h
Procedure, shortened: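 10 µM test solutions prepared from DMSO stocks as for the Hoechst 33342 assay, in Krebs-HEPES pH 7.4. Absorbance at an absorption peak maximum recorded every 120 s for 2 h at room temperature by UV/visible spectrophotometer.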

[4] = molecular target: T1, Broad substrate specificity ATP-binding cassette transporter ABCG2; assay: Inhibition of human ABCG2 expressed in MDCK2 cells assessed as reduction in pheophorbide A efflux pre-incubated for 30 mins before pheophorbide A addition and measured for 120 mins by flow cytometry
[5] = Cytotoxicity against MDCK2 cells expressing human ABCG2 assessed as reduction in cell viability after 72 hrs by MTT assay; format: ADME, cell-based, Canis lupus familiaris; conditions: dog, MDCK2 (MDCK-II) cells expressing human ABCG2
Procedure, shortened: (§1)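 MDCK II cells retrovirally transfected with human ABCG2-GFP cDNA, and wild-type MDCK II, in DMEM with 10% FBS. Seeded at 3 x 10^3 cells/well and attached 6 h at 37 °C, 5% CO2. Compounds up to 100 µM for 72 h. Controls were 10% DMSO and medium. MTT (5 mg/ml) added for 1 h, read at 570 nm minus 690 nm. Data normalised; GI50 from variable-slope sigmoidal fit.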

[6] = molecular target: T1, Broad substrate specificity ATP-binding cassette transporter ABCG2; assay: Inhibition of human ABCG2 expressed in baculovirus infected Sf9 cell membrane assessed as inhibition of vanadate sensitive ATPase activity at 1 uM after 20 mins by colorimetric method; conditions: sf9, 20 min
[7] = Cytotoxicity against wild-type MDCK2 cells assessed as reduction in cell viability after 72 hrs by MTT assay; format: cell-based, Canis lupus familiaris; conditions: dog, wild-type MDCK2 (MDCK-II) cells; procedure, shortened: as §1
ABCG2 = molecular target: T2, ABCG2 (Homo sapiens, UniProt Q9UNQ0); assay: Ratio of IC50 for human ABCG2 expressed in baculovirus infected Sf9 cell membrane assessed as inhibition of vanadate sensitive quercetin-stimulated ATPase activity to IC50 for human ABCG2 expressed in baculovirus infected Sf9 cell membrane assessed as inhibition of vanadate sensitive basal ATPase activity; conditions: read-out: Ratio IC50
T2 sequence (Q9UNQ0 whole entry): T1 sequence (Q9UNQ0 whole entry)

[8] = molecular target: T1, Broad substrate specificity ATP-binding cassette transporter ABCG2; assay: Inhibition of human ABCG2 expressed in baculovirus infected Sf9 cell membrane assessed as inhibition of vanadate sensitive quercetin-stimulated ATPase activity after 20 mins by colorimetric method
Procedure, shortened: (§2)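 Cholesterol-loaded membranes from Sf9 cells infected with baculovirus carrying human wild-type ABCG2; 10 µg protein per reaction. Buffer: 40 mM MOPS-Tris pH 7.0, 50 mM KCl, 2 mM DTT, 0.5 mM EGTA-Tris, 5 mM azide, 1 mM ouabain. Started with 3.3 mM MgATP, 20 min at 37 °C, stopped with SDS. Pi measured by molybdate/ascorbate colour at 880 nm against K2HPO4 standard.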

[9] = molecular target: T1, Broad substrate specificity ATP-binding cassette transporter ABCG2; assay: Inhibition of human ABCG2 expressed in baculovirus infected Sf9 cell membrane assessed as inhibition of vanadate sensitive basal ATPase activity after 20 mins by colorimetric method; procedure, shortened: as §2
[10] = molecular target: T1, Broad substrate specificity ATP-binding cassette transporter ABCG2; assay: Reversal of human ABCG2-mediated resistance to SN-38 in human ABCG2 expressed MDCK2 cells assessed as reduction in SN-38 GI50 after 72 hrs by MTT assay

| Structure (SMILES) | inhibition at 1 h, 10 µM (ABCB1) [%] | IC50 ([1]; read-out: IC50) [µM] | IC50 [2] [µM] | further results |
| --- | --- | --- | --- | --- |
| O=C(c1ccccc1)N1CCc2c([nH]c3ccccc23)C1c1ccc(F)cc1 (stereo not drawn) | > 25 | 1.89 | 13.4 | – |
| COc1ccc(C(=O)N2CCc3c([nH]c4ccccc34)C2c2ccc(F)c(F)c2)cc1OC (stereo not drawn) | > 25 | 1.1 | 2.86 | – |
| COc1ccc(C(=O)N2CCc3c([nH]c4ccccc34)C2c2cccc(Cl)c2)cc1 (stereo not drawn) | > 25 | 0.883 | 19.2 | – |
| COc1ccc(C(=O)N2CCc3c([nH]c4ccccc34)C2c2ccc(F)c(F)c2)cc1 (stereo not drawn) | > 25 | 0.805 | 8.24 | – |
| COc1ccc(C(=O)N2CCc3c([nH]c4ccccc34)C2c2ccccc2)cc1 (stereo not drawn) | > 25 | 1.75 | 9.55 | – |
| COc1ccc(C(=O)N2CCc3c([nH]c4ccccc34)C2c2ccc(Cl)c(Cl)c2)cc1OC (stereo not drawn) | > 25 | 0.698 | 14.3 | – |
| CCn1c2c(c3ccccc31)CCN(C(=O)c1ccccc1)C2c1ccccc1 (stereo not drawn) | > 25 | 10.4 | 9.23 | solubility [3]: Soluble |
| O=C(c1ccccc1)N1CCc2c([nH]c3ccccc23)C1c1ccc(F)c(F)c1 (stereo not drawn) | > 25 | 1.1 | 8.76 | IC50 ([4]; read-out: IC50): 1.8 µM |
| CC(C)CC1c2[nH]c3ccccc3c2CCN1C(=O)c1ccccc1 (stereo not drawn) | > 25 | 2.33 | 12.9 | – |
| O=C(c1cccc2ccccc12)N1CCc2c([nH]c3ccccc23)C1c1ccc(Cl)c(Cl)c1 (stereo not drawn) | < 25 | 1.32 | – | – |
| COc1ccc(C2c3[nH]c4ccccc4c3CCN2C(=O)c2ccccc2)cc1OC (stereo not drawn) | > 25 | 3.62 | 7.33 | – |
| N#Cc1cccc(C2c3[nH]c4ccccc4c3CCN2C(=O)c2ccccc2)c1 (stereo not drawn) | > 25 | 2 | 6.55 | – |
| COc1ccc(C2c3[nH]c4ccccc4c3CCN2C(=O)c2ccccc2)cc1 (stereo not drawn) | > 25 | 2.21 | 12 | – |
| O=C(c1ccccc1)N1CCc2c([nH]c3ccccc23)C1c1cccc(Cl)c1 (stereo not drawn) | > 25 | 0.869 | 22.5 | IC50 ([4]; read-out: IC50): 0.811 µM |
| COc1ccc2c(c1)[nH]c1c(C)nccc12 [HARMINE] | – | – | – | GI50 at 72 h [5]: 2.42 µM; inhibition (INH) [6]: Not Active; GI50 at 72 h [7]: 2.3 µM |
| COc1cccc(C2c3[nH]c4ccccc4c3CCN2C(=O)c2ccccc2)c1 (stereo not drawn) | > 25 | 1.92 | 6.22 | – |
| O=C(c1ccccc1)N1CCc2c([nH]c3ccccc23)C1c1ccccc1F (stereo not drawn) | > 25 | 4.49 | 11.3 | – |
| O=C(c1ccccc1)N1CCc2c([nH]c3ccccc23)C1c1ccccc1 (stereo not drawn) | > 25 | 2.78 | 7.94 | selectivity ratio (ABCG2): 10.3; IC50 [8]: 2.02 µM; IC50 [9]: 0.196 µM; GI50 at 72 h [5]: 12.9 µM; Activity [10]: Dose-dependent effect; inhibition (INH) [6]: Active; GI50 at 72 h [7]: 12.4 µM; solubility [3]: Soluble |
| Clc1ccc(C2c3[nH]c4ccccc4c3CCN2Cc2ccccc2)cc1Cl (stereo not drawn) | < 25 | > 10 | – | solubility [3]: Soluble |
| O=C(c1ccc(Cl)cc1)N1CCc2c([nH]c3ccccc23)C1c1ccc(Cl)c(Cl)c1 (stereo not drawn) | < 25 | 1.03 | – | – |
| COc1ccc(C(=O)N2CCc3c([nH]c4ccccc34)C2c2cccc(OC)c2)cc1 (stereo not drawn) | > 25 | 1.45 | 3.38 | – |
| c1ccc(CN2CCc3c([nH]c4ccccc34)C2c2ccccc2)cc1 (stereo not drawn) | < 25 | > 10 | – | solubility [3]: Soluble |
| CC(=O)Nc1ccc(C2c3[nH]c4ccccc4c3CCN2C(=O)c2ccccc2)cc1 (stereo not drawn) | > 25 | 7.82 | 7.4 | solubility [3]: Soluble |
| Cc1ccc(C2c3[nH]c4ccccc4c3CCN2C(=O)c2ccccc2)cc1 (stereo not drawn) | < 25 | 1.43 | – | – |
| CCn1c2c(c3ccccc31)CCN(C(=O)c1cccc(OC)c1)C2c1ccc(Cl)c(Cl)c1 (stereo not drawn) | < 25 | > 10 | – | solubility [3]: Soluble |
| COc1ccc(C(=O)N2CCc3c([nH]c4ccccc34)C2c2ccc(C(F)(F)F)cc2)cc1 (stereo not drawn) | < 25 | 1.23 | – | solubility [3]: Soluble |
| COc1cccc(C2NCCc3c2[nH]c2ccccc32)c1 (stereo not drawn) | < 25 | – | – | IC50 [1]: Not Active; IC50 [4]: Not Active |
| O=C(c1ccc(Cl)cc1)N1CCc2c([nH]c3ccccc23)C1c1ccc(Br)cc1 (stereo not drawn) | < 25 | 1.78 | – | – |
| O=C(c1ccc(Cl)cc1)N1CCc2c([nH]c3ccccc23)C1c1ccc(F)c(F)c1 (stereo not drawn) | > 25 | 1.26 | 23.4 | – |
| c1ccc(C2NCCc3c2[nH]c2ccccc32)cc1 (stereo not drawn) | < 25 | – | – | IC50 [1]: Not Active; IC50 [4]: Not Active |
